Calls of active or inactive are those of the source. The calls are words filed in the database; no cut-off is given here.
Legend:
BV-2 [1] = assay: Antiinflammatory activity in mouse BV2 cells assessed as downregulation of LPS-induced IL-1beta mRNA expression at 3 uM by qRT-PCR method; assay type: functional, cell-based
Procedure, shortened: (§1)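 BV-2 mouse microglia (DMEM, 10% heat-inactivated FBS, 2 mM glutamine) in six-well plates at 1.0 × 10^5 cells/well, given LPS with or without compound at 37 °C. RNA extracted. IL-1β and IL-6 mRNA measured by SYBR Green real-time PCR on cDNA from 50 ng DNase-treated RNA. ANOVA with Tukey–Kramer, n = 4.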

SH-SY5Y [2] = assay: Neuroprotective activity against 6-OHDA-induced cell death in human SH-SY5Y cells assessed as decrease in cleaved caspase-3 level at 6 uM by Western blot method; assay type: functional, cell-based
Procedure, shortened: (§2)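 SH-SY5Y cells exposed to 6-OHDA in serum-free N-2 medium ± compound at 6 µM. Lysates in Triton/Tris/NaCl/PMSF, SDS-PAGE, PVDF blot, HRP secondary, ECL detection of cleaved caspase-3 and cytosolic cytochrome c. Actin and SOD-1 used as loading controls.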

[3] = biological target: Nuclear receptor subfamily 4 group A member 2 (Mus musculus) (UniProt Q06219); assay: Activation of mouse Nurr1 transfected in human SK-N-BE(2)C cells by luciferase reporter gene assay; assay type: cell-based
Chain of Nuclear receptor subfamily 4 group A member 2 (Mus musculus) (Q06219 whole entry, the tested form may be a part): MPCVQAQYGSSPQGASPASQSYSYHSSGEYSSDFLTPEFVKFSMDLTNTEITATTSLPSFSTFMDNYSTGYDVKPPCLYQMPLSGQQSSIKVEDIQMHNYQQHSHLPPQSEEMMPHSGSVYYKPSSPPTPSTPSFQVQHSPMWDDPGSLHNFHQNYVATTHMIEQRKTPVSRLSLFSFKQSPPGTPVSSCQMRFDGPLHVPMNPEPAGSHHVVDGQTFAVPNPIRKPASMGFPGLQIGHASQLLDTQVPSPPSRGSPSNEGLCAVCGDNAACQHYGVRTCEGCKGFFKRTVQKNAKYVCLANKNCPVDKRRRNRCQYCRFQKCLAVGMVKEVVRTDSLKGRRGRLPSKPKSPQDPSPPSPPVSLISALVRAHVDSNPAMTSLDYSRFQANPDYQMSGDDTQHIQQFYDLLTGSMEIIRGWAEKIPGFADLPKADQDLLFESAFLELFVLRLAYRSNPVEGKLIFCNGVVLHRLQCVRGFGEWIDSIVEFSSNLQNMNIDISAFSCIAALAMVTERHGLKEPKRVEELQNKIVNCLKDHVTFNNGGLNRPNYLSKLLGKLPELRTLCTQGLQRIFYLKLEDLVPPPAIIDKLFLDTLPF
Procedure, shortened: (§3)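 SK-N-BE(2)C neuroblastoma cells plated 1.5 × 10^5/well a day before, transfected with pTH2600LUC (2.6 kb rat TH promoter), pCMV Nurr1-myc, pZeoSV-Nurr1(LBD), p8xGAL-Luc and pRSV-β-gal control (0.5 µg DNA/well total). Test agent added 6 h post-transfection in DMEM with 1% charcoal-stripped serum, incubated overnight. Firefly luciferase read, normalized to β-galactosidase.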

BV-2 [4] = assay: Antiinflammatory activity in mouse BV2 cells assessed as downregulation of LPS-induced IL-6 level at 3 uM by Western blot method; assay type: functional, cell-based
[5] = Cytotoxicity against human SH-SY5Y cells assessed as decrease in cell viability at higher concentrations by MTT reduction assay; assay type: toxicity, cell-based
BV-2 [6] = assay: Antiinflammatory activity in mouse BV2 cells assessed as downregulation of LPS-induced IL-6 mRNA expression at 3 uM by qRT-PCR method; assay type: functional, cell-based; procedure, shortened: as §1
SH-SY5Y [7] = assay: Neuroprotective activity against 6-OHDA-induced cell death in human SH-SY5Y cells assessed as decrease in release of mitochondrial cytochrome c into cytosolic fraction at 6 uM by Western blot method; assay type: functional, cell-based; procedure, shortened: as §2
[8] = Cytotoxicity against human SK-N-BE(2)C cells up to 30 uM; assay type: toxicity, cell-based
SH-SY5Y [9] = assay: Neuroprotective activity against 6-OHDA-induced cell death in human SH-SY5Y cells assessed as increase in cell viability at 6.25 uM by MTT reduction assay; assay type: functional, cell-based
Procedure, shortened: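 SH-SY5Y cells grown 2 days on poly-D-lysine in DMEM with 10% horse serum and 5% FBS, then switched to serum-free N-2 medium containing 6-OHDA ± compound. Viability by MTT (1 mg/mL final, 1 h), formazan solubilized 24 h in Triton/HCl/isopropanol, absorbance 570 nm. ANOVA with Tukey–Kramer, n = 4.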

BV-2 [10] = assay: Antiinflammatory activity in mouse BV2 cells assessed as downregulation of LPS-induced IL-1beta level at 3 uM by Western blot method; assay type: functional, cell-based
[11] = biological target: Nuclear receptor subfamily 4 group A member 2 (Mus musculus) (UniProt Q06219); assay: Activation of mouse Nurr1 transfected in human SK-N-BE(2)C cells at 0.3 uM by luciferase reporter gene assay relative to control; assay type: cell-based; procedure, shortened: as §3
Rattus norvegicus [12] = assay: Neuroprotective activity in 6-OHDA-lesioned Sprague-Dawley rat model of parkinson disease assessed as decrease in d-amphetamine-induced ipsilateral rotations at 0.5 mg/kg/day, ip administered for 2 weeks measured on day 14 and 42 post 6-OHDA lesion induction relative to vehicle-treated control; assay type: functional, organism-based
Procedure, shortened: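 Sprague-Dawley rats (140–160 g), desipramine 25 mg/kg ip 30 min before surgery, under Zoletil anesthesia. 6-OHDA 8 µL of 2.5 µg/µL injected into left striatum. Compound in saline with 0.25% ethanol or vehicle given ip daily for 2 weeks (n = 10 vs 14). d-Amphetamine 5 mg/kg. Ipsilateral turns counted for 30 min starting 30 min after dosing, at weeks 2 and 6. Student's t-test.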

Rattus norvegicus [13] = assay: Antiinflammatory activity in 6-OHDA-lesioned Sprague-Dawley rat model of parkinson disease assessed as decrease in Iba-1 positive cell levels in striatum at 0.5 mg/kg/day, ip administered for 2 weeks measured on day 43 post 6-OHDA lesion induction by immunohistochemical analysis relative to vehicle-treated control; assay type: functional, organism-based
Procedure, shortened: (§4)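 Same unilateral striatal 6-OHDA rat model with 2-week daily ip dosing (vehicle 0.25% ethanol). Perfused with 4% PFA on day 43. 40 µm coronal sections stained by DAB for TH (SNc, AP −4.8 to −5.5) or Iba-1 (striatum, AP +1.0 to +0.6). Cells counted in three sections per animal. TH expressed as % of contralateral side. Student's t-test, n = 10–14.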

Rattus norvegicus [14] = assay: Neuroprotective activity in 6-OHDA-lesioned Sprague-Dawley rat model of parkinson disease assessed as decrease in loss of tyrosine hydroxylase-positive immunoreactive neuronal cell levels in ipsilateral side of substantia nigra pars compacta by measuring cell levels in intact contralateral side at 0.5 mg/kg/day, ip administered for 2 weeks measured on day 43 post 6-OHDA lesion induction by immunohistochemical analysis (reference value: 24.62 +/- 3.48%); assay type: functional; parameters: scale not given: the % may be the effect or the level left; procedure, shortened: as §4

Row | SMILES | Activity (BV-2 [1]) | Activity (SH-SY5Y [2]) | Activity [3] | Activity (BV-2 [4]) | Activity [5] | Activity (BV-2 [6]) | Activity (SH-SY5Y [7]) | Activity [8] | Activity (SH-SY5Y [9]) | Activity (BV-2 [10]) | fold change (FC) [11] | Activity (Rattus norvegicus [12]) | Activity (Rattus norvegicus [13]) | Activity (Rattus norvegicus [14]) [%]
1 | C=C(C)[C@]12C[C@@H](C)[C@@]34OC(c5ccccc5)(O[C@@H]1[C@@H]3[C@@H]1O[C@]1(CO)[C@@H](O)[C@@]1(O)[C@H]4C[C@H](C)[C@@H]1OC(=O)c1ccccc1)O2 | Active | Active | Dose-dependent effect | Active | Toxic | Active | Active | Non-Toxic | Active | Active | 3 | – | – | –
2 | C=C(C)[C@@]12OC3(/C=C/C=C/CCCCC)O[C@@H]1[C@@H]1[C@@H]4O[C@]4(CO)[C@@H](O)[C@]4(O)C(=O)C(C)=C[C@H]4[C@@]1(O3)[C@H](C)[C@H]2OC(=O)c1ccccc1 | Active | Active | Dose-dependent effect | Active | Toxic | Active | Active | Non-Toxic | Active | Active | 3.5 | Active | Active | 40.28

From ChEMBL document CHEMBL3853310, “Daphnane Diterpenes from Daphne genkwa Activate Nurr1 and Have a Neuroprotective Effect in an Animal Model of Parkinson's Disease” (J Nat Prod, 2016)
